# Assay results as given in ChEMBL document CHEMBL1147589, “Abeta aggregation inhibitors. Part 1: Synthesis and biological activity of phenylazo benzenesulfonamides” (Bioorg Med Chem Lett, 2004).
# What was measured:
# Rattus norvegicus [1] = organism: Rattus norvegicus; assay: Effective concentration required to inhibit A-beta-40 fibril formation […]; assay type: functional
# Summary of the method: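 Thioflavin-T binding assay of Aβ40 aggregation. Aβ40 (25) was incubated with the compound at various concentrations in 50 mM TBS, pH 7.4, at 37 °C for 2 days. Fluorescence was read at Ex 450/Em 482 and scaled to Aβ40 alone (100%). EC50 is the concentration inhibiting aggregation by 50%. Values are averages of three separate experiments.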
# Rattus norvegicus [2] = organism: Rattus norvegicus; assay: Evaluated for neurotoxicity by inhibition of neuron viability in rat cortical neurons expressed as IC50; assay type: functional
# Summary of the method: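 Cortical neurons were incubated with the compound at various concentrations, and viability was measured by MTT reduction with OD at 600 nm on an ELISA reader. IC50 is the concentration inhibiting neuron viability by 50%. Values are averages of three separate experiments.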
# [3] = Therapeutic index expressed as the ratio of IC50 to EC50; conditions: rat; read-out: Therapeutic index
# Summary of the method: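 Therapeutic index = IC50/EC50. IC50 is the concentration inhibiting neuron viability by 50% in the MTT reduction assay on cortical neurons. EC50 is the concentration inhibiting Aβ40 aggregation by 50% in the thioflavin-T assay (25 Aβ40, TBS pH 7.4, 37 °C, 2 days). Both were determined at various compound concentrations in three separate experiments.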
EC50 (Rattus norvegicus [1]) [µM],SMILES,IC50 (Rattus norvegicus [2]) [µM],selectivity ratio [3]
100,Nc1ccc(/N=N/c2ccc(S(N)(=O)=O)cc2)cc1,> 100,
15.1,CCN(CC)CCNc1ccc(/N=N/c2ccc(S(N)(=O)=O)cc2)c2ccccc12,22.1,1.47
77.2,NS(=O)(=O)c1ccc(/N=N/c2ccc(NCS(=O)(=O)O)cc2)cc1,> 100,> 1.29
12.9,CN(C)c1ccc(/N=N/c2ccc(S(N)(=O)=O)cc2)cc1,> 100,> 7.75
56.8,CSc1cc(N)ccc1/N=N/c1ccc(S(N)(=O)=O)cc1,> 100,> 1.76
